Key:
Nitric oxide synthase 1 = Nitric oxide synthase 1 (Rattus norvegicus, UniProt P29476); assay: Inhibition of recombinant rat brain nNOS expressed in Escherichia coli
[1] = Selectivity for nNOS over iNOS
[2] = target: T1, Nitric oxide synthase, inducible (Mus musculus, UniProt P29477); assay: Inhibition of recombinant mouse macrophage iNOS expressed in Escherichia coli
T1 sequence (P29477 whole entry): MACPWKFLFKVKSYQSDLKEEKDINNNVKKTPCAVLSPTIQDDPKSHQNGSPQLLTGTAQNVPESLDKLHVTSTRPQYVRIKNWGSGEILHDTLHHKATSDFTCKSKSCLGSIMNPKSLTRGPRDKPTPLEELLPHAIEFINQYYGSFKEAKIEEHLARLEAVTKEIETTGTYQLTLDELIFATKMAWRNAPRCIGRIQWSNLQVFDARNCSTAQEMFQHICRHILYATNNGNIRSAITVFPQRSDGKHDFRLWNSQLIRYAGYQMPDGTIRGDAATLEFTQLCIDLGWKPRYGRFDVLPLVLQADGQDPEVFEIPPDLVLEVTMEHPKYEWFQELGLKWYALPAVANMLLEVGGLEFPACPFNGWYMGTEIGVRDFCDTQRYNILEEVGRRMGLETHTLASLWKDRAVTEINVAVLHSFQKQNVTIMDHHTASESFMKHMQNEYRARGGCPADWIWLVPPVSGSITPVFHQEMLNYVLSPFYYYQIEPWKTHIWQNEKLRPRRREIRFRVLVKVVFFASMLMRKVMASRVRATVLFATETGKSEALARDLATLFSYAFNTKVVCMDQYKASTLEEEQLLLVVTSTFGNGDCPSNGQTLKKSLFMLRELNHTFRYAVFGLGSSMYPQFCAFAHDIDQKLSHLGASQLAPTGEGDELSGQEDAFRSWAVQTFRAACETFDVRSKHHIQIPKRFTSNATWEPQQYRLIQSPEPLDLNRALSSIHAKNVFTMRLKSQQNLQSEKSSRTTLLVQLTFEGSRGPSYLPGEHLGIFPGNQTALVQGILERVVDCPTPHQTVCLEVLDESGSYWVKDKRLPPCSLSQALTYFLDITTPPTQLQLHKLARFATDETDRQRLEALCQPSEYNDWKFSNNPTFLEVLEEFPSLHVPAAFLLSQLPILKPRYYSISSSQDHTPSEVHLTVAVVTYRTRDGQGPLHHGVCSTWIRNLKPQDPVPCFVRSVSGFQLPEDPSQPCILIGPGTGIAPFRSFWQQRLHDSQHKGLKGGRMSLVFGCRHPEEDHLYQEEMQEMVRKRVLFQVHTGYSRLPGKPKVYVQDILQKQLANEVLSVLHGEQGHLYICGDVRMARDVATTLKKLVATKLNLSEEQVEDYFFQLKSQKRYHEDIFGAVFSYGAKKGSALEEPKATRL
Summary of the method: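 Enzyme purified from E. coli, added to start the reaction. Conditions: 30 °C, 100 mM Hepes pH 7.4, 10 µM L-arginine, 100 µM DTT, 100 µM NADPH, 6.5 µM H4B, […], no added Ca2+ or calmodulin. NO capture was read as the A400 rise over 1 min.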

Nitric oxide synthase 3 = target: T2, Nitric oxide synthase 3 (Bos taurus, UniProt P29473); assay: Inhibition of recombinant bovine eNOS expressed in Escherichia coli
T2 sequence (P29473 whole entry): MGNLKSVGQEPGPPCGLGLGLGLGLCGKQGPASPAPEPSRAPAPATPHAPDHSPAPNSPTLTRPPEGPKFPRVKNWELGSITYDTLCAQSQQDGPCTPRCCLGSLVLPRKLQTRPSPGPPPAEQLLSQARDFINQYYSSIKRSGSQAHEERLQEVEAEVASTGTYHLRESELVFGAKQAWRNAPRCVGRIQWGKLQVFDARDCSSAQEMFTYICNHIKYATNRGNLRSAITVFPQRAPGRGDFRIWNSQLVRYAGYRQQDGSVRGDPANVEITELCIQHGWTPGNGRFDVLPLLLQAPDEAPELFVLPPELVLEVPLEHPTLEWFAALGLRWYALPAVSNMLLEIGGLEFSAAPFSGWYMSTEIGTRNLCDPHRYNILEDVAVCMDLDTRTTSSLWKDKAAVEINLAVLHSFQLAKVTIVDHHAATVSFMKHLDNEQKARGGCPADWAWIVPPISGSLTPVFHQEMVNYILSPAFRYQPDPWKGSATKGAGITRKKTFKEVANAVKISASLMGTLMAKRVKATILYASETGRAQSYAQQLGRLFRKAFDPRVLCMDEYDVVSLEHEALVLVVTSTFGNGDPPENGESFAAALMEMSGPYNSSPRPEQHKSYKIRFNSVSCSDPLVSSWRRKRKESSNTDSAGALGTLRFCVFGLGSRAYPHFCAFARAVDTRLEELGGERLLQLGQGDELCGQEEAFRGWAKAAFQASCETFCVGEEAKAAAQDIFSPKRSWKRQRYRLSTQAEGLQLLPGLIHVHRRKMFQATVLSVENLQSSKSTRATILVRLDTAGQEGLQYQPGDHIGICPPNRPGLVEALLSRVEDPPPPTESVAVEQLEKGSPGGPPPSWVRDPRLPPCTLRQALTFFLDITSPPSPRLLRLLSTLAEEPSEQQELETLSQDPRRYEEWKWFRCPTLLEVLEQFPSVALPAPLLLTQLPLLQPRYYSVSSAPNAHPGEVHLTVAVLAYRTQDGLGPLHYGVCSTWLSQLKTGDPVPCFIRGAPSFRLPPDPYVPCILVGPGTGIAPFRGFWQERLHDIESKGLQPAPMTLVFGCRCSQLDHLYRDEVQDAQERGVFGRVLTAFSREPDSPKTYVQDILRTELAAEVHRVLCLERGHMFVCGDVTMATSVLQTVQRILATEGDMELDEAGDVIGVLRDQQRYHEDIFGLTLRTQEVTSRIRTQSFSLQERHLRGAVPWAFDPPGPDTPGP

[3] = Selectivity for nNOS over eNOS

Chain of Nitric oxide synthase 1 (P29476 whole entry): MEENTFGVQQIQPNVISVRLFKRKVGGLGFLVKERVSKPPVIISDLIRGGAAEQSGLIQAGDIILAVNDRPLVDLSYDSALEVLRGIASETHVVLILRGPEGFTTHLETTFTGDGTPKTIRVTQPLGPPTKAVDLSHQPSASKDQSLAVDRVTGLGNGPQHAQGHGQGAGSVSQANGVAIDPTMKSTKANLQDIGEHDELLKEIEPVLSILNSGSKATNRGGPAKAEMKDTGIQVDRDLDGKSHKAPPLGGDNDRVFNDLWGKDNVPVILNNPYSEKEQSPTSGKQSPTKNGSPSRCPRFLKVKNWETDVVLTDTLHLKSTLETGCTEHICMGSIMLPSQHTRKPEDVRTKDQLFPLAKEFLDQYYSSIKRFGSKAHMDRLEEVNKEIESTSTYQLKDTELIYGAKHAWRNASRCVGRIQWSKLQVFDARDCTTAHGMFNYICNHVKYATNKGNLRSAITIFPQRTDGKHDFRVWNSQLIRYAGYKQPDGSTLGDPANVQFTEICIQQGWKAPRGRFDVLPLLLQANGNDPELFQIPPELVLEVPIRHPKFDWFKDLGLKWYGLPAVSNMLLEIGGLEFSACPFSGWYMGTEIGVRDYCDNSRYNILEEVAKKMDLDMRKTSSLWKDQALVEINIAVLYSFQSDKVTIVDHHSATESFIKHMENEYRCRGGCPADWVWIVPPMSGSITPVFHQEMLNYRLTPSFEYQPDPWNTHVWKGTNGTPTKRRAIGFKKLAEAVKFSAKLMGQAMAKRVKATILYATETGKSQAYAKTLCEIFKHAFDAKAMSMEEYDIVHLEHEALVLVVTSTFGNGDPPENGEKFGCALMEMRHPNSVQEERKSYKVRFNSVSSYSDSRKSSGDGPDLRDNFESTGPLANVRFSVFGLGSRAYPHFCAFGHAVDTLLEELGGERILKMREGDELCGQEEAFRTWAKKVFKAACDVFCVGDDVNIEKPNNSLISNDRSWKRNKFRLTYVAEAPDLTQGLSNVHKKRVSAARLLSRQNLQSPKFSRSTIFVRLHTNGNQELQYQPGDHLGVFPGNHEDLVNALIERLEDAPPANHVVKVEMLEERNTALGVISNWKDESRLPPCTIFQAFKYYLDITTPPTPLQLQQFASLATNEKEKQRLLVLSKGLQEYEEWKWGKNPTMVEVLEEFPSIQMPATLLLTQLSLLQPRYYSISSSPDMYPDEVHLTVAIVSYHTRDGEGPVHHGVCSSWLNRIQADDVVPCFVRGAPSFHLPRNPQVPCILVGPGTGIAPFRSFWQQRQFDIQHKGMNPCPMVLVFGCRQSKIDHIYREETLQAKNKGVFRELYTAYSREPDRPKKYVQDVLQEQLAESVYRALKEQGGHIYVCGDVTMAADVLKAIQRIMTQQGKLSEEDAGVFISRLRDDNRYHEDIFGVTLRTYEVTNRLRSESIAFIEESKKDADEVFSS

Structure (SMILES) | IC50 (Nitric oxide synthase 1) [µM] | Ki (Nitric oxide synthase 1) [nM] | Ratio IC50 [1] | IC50 [2] [µM] | IC50 (Nitric oxide synthase 3) [mM] | Ratio IC50 [3]
N=C(NCCC[C@H](N)C[C@H](O)CCCN)N[N+](=O)[O-] | 6.8 | 830 | 33 | 313 | 1.53 | 225
N=C(NCCC[C@H](N)C[C@@H](O)CCCN)N[N+](=O)[O-] |  |  | 15 |  |  | 59
NC(=NCCC[C@H](N)C[C@@H](O)CCO)N[N+](=O)[O-] | 106 |  |  | 331 | 1.09 | 
N=C(NCCC[C@H](N)C[C@@H](O)CCCO)N[N+](=O)[O-] |  |  | 2.1 |  |  | 10.1
NC(=NCCC[C@H](N)C[C@@H](O)CCCO)N[N+](=O)[O-] | 255 |  |  | 524 | 2.58 | 
NCC[C@@H](O)C[C@@H](N)CCCN=C(N)N[N+](=O)[O-] | 9.4 | 1100 |  | 167 | 1.34 | 
NCCC[C@H](O)C[C@@H](N)CCCN=C(N)N[N+](=O)[O-] | 23.5 | 2800 |  | 361 | 1.39 | 
N=C(NCCC[C@H](N)C[C@H](O)CCCO)N[N+](=O)[O-] | 490 |  | 0.54 | 266 | 0.879 | 1.8
N=C(NCCC[C@H](N)C[C@@H](O)CCO)N[N+](=O)[O-] |  |  | 3.1 |  |  | 10.2
NC(=NCCC[C@H](N)C[C@H](O)CCO)N[N+](=O)[O-] | 168 |  |  | 1290 | 1.66 | 
N=C(NCCC[C@H](N)C[C@H](O)CCN)N[N+](=O)[O-] |  |  | 18 |  |  | 143
N=C(NCCC[C@H](N)C[C@@H](O)CCN)N[N+](=O)[O-] | 2.4 | 290 | 107 | 257 | 1.14 | 475
N=C(NCCC[C@H](N)C[C@H](O)CCO)N[N+](=O)[O-] |  |  | 7.7 |  |  | 9.9

Reference: ChEMBL document CHEMBL1149653, “Hydroxyethylene isosteres of selective neuronal nitric oxide synthase inhibitors” (Bioorg Med Chem, 2007)
